Assay results reported in ChEMBL document CHEMBL3421612, “Identification of an anti-inflammatory derivative with anti-cancer potential: The impact of each of its structural components on inflammatory responses in macrophages and bladder cancer cells” (2015).
Calls of active or inactive are those of the source. The calls are words filed in the database; no cut-off is given here.

Assays:
[1] = tested on: MB49-I; assay: (§1) Antiinflammatory activity against mouse MB49-I cells assessed as inhibition of IFN-gamma/TNFalpha-NO production pretreated at 10 uM after 24 hrs by Griess reaction relative to vehicle treated control; type: functional
Summary of the method: (§2)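 Cells seeded at 25 × 10³ per well, pretreated 3 h with test agents, washed twice with 10% FBS RPMI-1640, then stimulated 24 h with IFNγ plus TNFα. NO was quantified as nitrite using the Griess reaction (sulfanilic acid diazotization coupled to N-(1-naphthyl)ethylenediamine), absorbance at 548 nm, compared with cytokine-only control cells.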

[2] = tested on: MB49-I; assay: (§3) Antiinflammatory activity against mouse MB49-I cells assessed as inhibition of IFN-gamma/TNFalpha-NO production pretreated at 50 uM after 24 hrs by Griess reaction relative to vehicle treated control; type: functional; summary of the method: as §2
[3] = tested on: THP-1; assay: Reduction in IFN-gamma-induced STAT1 phosphorylation in human THP1 cells assessed as fold decrease at 10 uM after 30 mins by densitometric analysis relative to vehicle treated control; type: functional; conditions: THP-1, 0.5 h
Summary of the method: (§4)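 PMA-differentiated THP1 macrophages at 750 × 10³ cells/mL were pretreated 30 min with DMSO or compound at 10 or 50 μM, washed, then harvested immediately or after 30 min of 50 U/mL IFNγ (pSTAT1) or 25 ng/mL IL6 (pSTAT3). Lysates were run on reducing SDS-PAGE and immunoblotted for pSTAT1/pSTAT3, with blots reprobed for total STAT; phosphorylation was expressed as fold induction.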

[4] = tested on: THP-1; assay: Reduction in IFN-gamma-induced STAT1 phosphorylation in human THP1 cells assessed as fold decrease at 50 uM after 30 mins by densitometric analysis relative to vehicle treated control; type: functional; conditions: THP-1, 0.5 h; summary of the method: as §4
[5] = tested on: THP-1; assay: Reduction in IL6-induced STAT3 phosphorylation in human THP1 cells assessed as fold decrease at 10 uM after 30 mins by densitometric analysis relative to vehicle treated control; type: functional; conditions: THP-1, 0.5 h; summary of the method: as §4
[6] = tested on: THP-1; assay: Reduction in IL6-induced STAT3 phosphorylation in human THP1 cells assessed as fold decrease at 50 uM after 30 mins by densitometric analysis relative to vehicle treated control; type: functional; conditions: THP-1, 0.5 h; summary of the method: as §4
[7] = Reduction in IFN-gamma-induced MHC2 expression in human THP1 cells assessed as fold decrease pretreated at 10 uM after 48 hrs by flow cytometry relative to vehicle treated control; type: functional, cell-based; conditions: THP-1
Summary of the method: (§5)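 PMA-differentiated GFP-THP1 macrophages at 750 × 10⁴ cells/mL were pretreated 3 h with DMSO or compound, then left untreated or stimulated 48 h with 50 U/mL IFNγ. Surface CD40 and MHC-II were quantified by flow cytometry as fold change versus resting cells.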

[8] = Reduction in IFN-gamma-induced CD40 expression in human THP1 cells assessed as fold decrease pretreated at 10 uM after 48 hrs by flow cytometry relative to vehicle treated control; type: functional, cell-based; conditions: THP-1; summary of the method: as §5
[9] = tested on: J774.A1; assay: Reduction in IFN-gamma/TNFalpha-induced NO production in mouse J774A.1 cells pretreated at 10 uM measured for 24 hrs by Griess reaction relative to vehicle treated control; type: functional; summary of the method: as §2
[10] = tested on: J774.A1; assay: Reduction in IFN-gamma/TNFalpha-induced NO production in mouse J774A.1 cells pretreated at 50 uM measured for 24 hrs by Griess reaction relative to vehicle treated control; type: functional; summary of the method: as §2
[11] = tested on: MB49-I; assay: Antiproliferative activity against mouse MB49-I cells assessed as induction of IFN-gamma/TNFalpha-induced loss of cell viability at 10 uM after 24 hrs by MTT assay relative to control; type: functional, cell-based
Summary of the method: (§6)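 MB49-I cells plated at 5 × 10³ per well and cultured 24 h. Pretreated 3 h with DMSO or compound at 0–50 μM, then incubated 24 h with or without IFNγ plus TNFα. MTT added for 3 h, solubilized overnight in 10% SDS/10 mM HCl, and absorbance read at 580 nm.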

[12] = (§7) Antiproliferative activity against mouse MB49-I cells assessed as induction of IFN-gamma/TNFalpha-induced loss of cell viability at 25 uM after 24 hrs by MTT assay relative to control; type: functional; summary of the method: as §6
[13] = (§8) Antiproliferative activity against mouse MB49-I cells assessed as induction of IFN-gamma/TNFalpha-induced loss of cell viability at 37.5 uM after 24 hrs by MTT assay relative to control; type: functional; summary of the method: as §6
[14] = (§9) Antiproliferative activity against mouse MB49-I cells assessed as induction of IFN-gamma/TNFalpha-induced loss of cell viability at 50 uM after 24 hrs by MTT assay relative to control; type: functional; summary of the method: as §6
[15] = as §1; type: functional; summary of the method: as §2
[16] = as §3; type: functional; summary of the method: as §2
[17] = Reduction in IFN-gamma-induced CD40 expression in human THP1 cells assessed as fold decrease pretreated at 25 uM after 48 hrs by flow cytometry relative to vehicle treated control; type: functional, cell-based; conditions: THP-1; summary of the method: as §5
[18] = Reduction in IFN-gamma-induced MHC2 expression in human THP1 cells assessed as fold decrease pretreated at 25 uM after 48 hrs by flow cytometry relative to vehicle treated control; type: functional, cell-based; conditions: THP-1; summary of the method: as §5
[19] = tested on: MB49-I; assay: as §7; type: functional; summary of the method: as §6
[20] = tested on: MB49-I; assay: as §8; type: functional; summary of the method: as §6
[21] = tested on: MB49-I; assay: as §9; type: functional; summary of the method: as §6

In the case of CC(C)(C)OC(=O)NNC(=O)c1ccccc1, the Activity [1] was “inactive” and the Activity [2] was “inactive”.

With O=C1C=CC(=O)O1 the inhibition [1] was “inactive” and the inhibition [2] was “inactive”.

With O=C1C=CC(=O)N1c1ccccc1 the inhibition [1] was “inactive” and the inhibition [2] was “inactive”.

With O=C(O)c1ccc(N2C(=O)C=CC2=O)cc1 the inhibition [1] was “inactive” and the inhibition [2] was “inactive”.

In the case of Nc1ccc(C(=O)O)cc1, the inhibition [1] was “inactive” and the inhibition [2] was “inactive”.

CC(C)(C)OC(=O)NNC(=O)c1ccc(N2C(=O)C=CC2=O)cc1 showed an inhibition at 10 µM [3] of 38%, an inhibition at 50 µM [4] of 71% and an inhibition at 10 µM [5] of 64%. For the same compound, the inhibition at 50 µM [6] was 85%, the inhibition [7] was 49% and the inhibition [8] was 87%. The inhibition at 10 µM [9] was 46%, the inhibition at 50 µM [10] was 91% and the Activity [11] was “inactive”. It also gave an inhibition at 25 µM [12] of 19%, an inhibition at 37.5 µM [13] of 45% and an inhibition at 50 µM [14] of 50%. The inhibition at 10 µM [15] was 40% and the inhibition at 50 µM [16] was 81%.

For NNC(=O)c1ccc(N2C(=O)C=CC2=O)cc1, the inhibition at 10 µM [3] was 16%, the inhibition at 50 µM [4] was 66% and the inhibition at 10 µM [5] was 15%. The inhibition at 50 µM [6] was 38%, the inhibition [17] was 43% and the inhibition [18] was 23%. The inhibition at 10 µM [9] was 24%, the inhibition at 50 µM [10] was 69% and the Activity [11] was “inactive”. The inhibition [19] was “inactive”, the inhibition [20] was “inactive” and the inhibition [21] was “inactive”. For the same compound, the inhibition at 10 µM [15] was 21% and the inhibition at 50 µM [16] was 72%.

For O=C(O)/C=C\C(=O)Nc1ccccc1, the inhibition [1] was “inactive” and the inhibition [2] was “inactive”.

For O=C(O)/C=C\C(=O)Nc1ccc(C(=O)O)cc1, the inhibition [1] was “inactive” and the inhibition [2] was “inactive”.
